We go through three compounds from ChEMBL document CHEMBL1833946, “Synthesis of β-functionalized temoporfin derivatives for an application in photodynamic therapy” (Bioorg Med Chem Lett, 2011).

Activity calls are given as the source filed them. The rule behind the calls is not given here.

For data set [1], the system named is HT-29. Description: Phototoxicity against human HT29 cells irradiated with 652 nm diode laser at the rate of 50 J/cm'2 at 2 uM after 24 hrs by XTT assay in presence of 10% heat-inactivated fetal calf serum. The format is functional, cell-based. In a few lines:
(§1)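 HT-29 cells seeded at 2 × 10⁴ cells/well. Loaded 24 h with 2 or 10 μM sensitizer (final; from 2 mM DMSO stock kept dark at 4 °C) in phenol-red-free RPMI 1640 plus 10% FCS. Irradiated at room temperature with a 652 nm diode laser, 100 mW/cm², 50 J/cm². Viability read by XTT absorbance.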
A general note: Tetrazolium dyes change colour on reduction, which living cells bring about.

A short description of data set [2]: Chemical stability of the compound. The format is physicochemical.
Data set [3] deals with HT-29. As to the kind of experiment: Cytotoxicity against human HT29 cells under dark condition at 10 uM after 24 hrs by XTT assay in presence of 10% heat-inactivated fetal calf serum. The format is functional, cell-based. In a few lines:
(§2)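 HT-29 human colon adenocarcinoma cells seeded at 2 × 10⁴ cells/well. Incubated 24 h with 2 or 10 μM sensitizer (final, diluted from 2 mM DMSO stock) in phenol-red-free RPMI 1640 with 10% FCS. Cells kept without irradiation for dark toxicity. Viability measured by XTT absorbance.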

Data set [4] deals with HT-29. Description: Cytotoxicity against human HT29 cells under dark condition at 2 uM after 24 hrs by XTT assay in presence of 10% heat-inactivated fetal calf serum. Type of data set: functional, cell-based. In a few lines:
as §2

In data set [5] the test system is HT-29. As to the kind of experiment: Phototoxicity against human HT29 cells irradiated with 652 nm diode laser at the rate of 50 J/cm'2 at 10 uM after 24 hrs by XTT assay in presence of 10% heat-inactivated fetal calf serum. The format is functional, cell-based. In a few lines: as §1

For `Oc1cccc(-c2c3nc(c(-c4cccc(O)c4)c4ccc([nH]4)c(-c4cccc(O)c4)c4nc(c(-c5cccc(O)c5)c5ccc2[nH]5)C(O)(C(F)(F)F)C4(O)C(F)(F)F)C=C3)c1` (stereo not given), the result with HT-29 [1] and in the data set with HT-29 [5] was Active. Besides, the Stability result in data set [2] is listed as “Stable”. Further, the result with HT-29 [3] and in the data set on HT-29 [4] was inactive.

As for `CCCCCCC1(O)c2nc(c(-c3cccc(O)c3)c3ccc([nH]3)c(-c3cccc(O)c3)c3nc(c(-c4cccc(O)c4)c4ccc([nH]4)c2-c2cccc(O)c2)C=C3)C1(O)CCCCCC` (stereo not given), the outcome in the data set with HT-29 [1] and in the data set on HT-29 [5] was Active. Also, in data set [2], the Stability result is recorded as “Stable”. Moreover, the outcome with HT-29 [3] and with HT-29 [4] was inactive.

For `Oc1cccc(-c2c3nc(c(-c4cccc(O)c4)c4ccc([nH]4)c(-c4cccc(O)c4)c4nc(c(-c5cccc(O)c5)c5ccc2[nH]5)C(O)(c2cc(C(F)(F)F)cc(C(F)(F)F)c2)C4(O)c2cc(C(F)(F)F)cc(C(F)(F)F)c2)C=C3)c1` (stereo not given), the result in the data set on HT-29 [1], in the data set with HT-29 [3] and in the data set with HT-29 [4] was inactive. In data set [2], the Stability result is “Stable”. Further, in the data set with HT-29 [5], the result was Active.
